Rows were chosen to be rich in hits. Some 2.3% of all compounds tested hit in one or more screens of this group.
TRPC4 block = blocks the mouse TRPC4 cation channel; 300,000 tested, 0.39% active; AID 2247; HEK293 TRPC4beta/mu-opioid, DAMGO-evoked Fluo4 calcium flux; stronger effect = lower value; B-score at 10 µM;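 active = B-score over 3 SD under the library average, no early fluorescence shift, positive overall ratio signal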
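Material: HEK293 cells with stable TRPC4beta plus mu-opioid receptor expression; probe or stimulus: DAMGO in two steps, submaximal then maximal; technique: Fluo4 calcium fluorescence by kinetic imaging, 5 s 1 Hz baseline; measure: integrated fluorescence ratio relative to baseline, converted to per-well B score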
TRPC4 potent = allosteric potentiators of mouse TRPC4 channel | B-score at 10 µM | 310,000 tested, 0.42% active | HEK293 TRPC4beta/mu-opioid, DAMGO EC20, Fluo-4 Ca2+ flux; stronger effect = higher value | Q9QUQ5;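 active = B-score of calcium response area above 5 SD of library B-scores, with initial fluorescence ratio within 5 SD of library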;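 note: B-score of integrated fluorescence ratio over time as area under calcium response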
TRPC6 inhibitor = inhibitors of mouse TRPC6 channel; 310,000 tested, 1.1% active; Q61143; AID 2553; HEK293-TRPC6, membrane potential dye, ACh-evoked depolarization; stronger effect = lower value; B-score at 10 µM;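 active = B-score under library mean minus 3 SD, initial fluorescence not abnormally high, positive integrated signal ratio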;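 note: B-score derived from integrated fluorescence ratio over the kinetic read; more negative B-score means stronger inhibition of depolarization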
Target sequence (Q61143 whole entry, looked up): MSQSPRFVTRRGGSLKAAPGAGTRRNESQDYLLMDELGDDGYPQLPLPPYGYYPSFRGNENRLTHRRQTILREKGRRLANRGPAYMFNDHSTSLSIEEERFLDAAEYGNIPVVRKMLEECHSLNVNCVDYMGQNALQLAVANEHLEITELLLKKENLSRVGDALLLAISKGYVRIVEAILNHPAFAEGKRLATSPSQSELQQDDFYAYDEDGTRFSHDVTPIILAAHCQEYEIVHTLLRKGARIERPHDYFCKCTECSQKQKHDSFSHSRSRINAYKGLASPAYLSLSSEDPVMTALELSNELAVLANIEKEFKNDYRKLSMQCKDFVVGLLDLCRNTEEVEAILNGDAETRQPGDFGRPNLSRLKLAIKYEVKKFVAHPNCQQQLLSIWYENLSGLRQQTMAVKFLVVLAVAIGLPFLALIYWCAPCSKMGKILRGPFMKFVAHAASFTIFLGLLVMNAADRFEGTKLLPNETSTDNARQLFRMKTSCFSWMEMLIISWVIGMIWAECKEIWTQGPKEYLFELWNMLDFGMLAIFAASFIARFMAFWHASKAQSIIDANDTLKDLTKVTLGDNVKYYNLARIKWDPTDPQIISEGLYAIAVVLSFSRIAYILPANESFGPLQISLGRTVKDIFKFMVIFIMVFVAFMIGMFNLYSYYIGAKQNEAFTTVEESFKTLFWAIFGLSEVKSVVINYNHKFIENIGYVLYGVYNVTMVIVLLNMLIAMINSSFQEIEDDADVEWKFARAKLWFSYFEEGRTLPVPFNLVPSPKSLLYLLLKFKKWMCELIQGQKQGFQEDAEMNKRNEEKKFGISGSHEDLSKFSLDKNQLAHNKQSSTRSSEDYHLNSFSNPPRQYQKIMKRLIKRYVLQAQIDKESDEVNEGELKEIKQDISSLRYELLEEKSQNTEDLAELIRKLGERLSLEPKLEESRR
TRPC6 act = activates the mouse TRPC6 cation channel; HEK293-TRPC6 membrane potential dye fluorescence; stronger effect = higher value; B-score at 10 µM; 310,000 tested, 0.13% active;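 active = B-score of the integrated fluorescence ratio above library mean plus 3 SD, and starting fluorescence ratio within library mean plus 5 SD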;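 note: higher score means more depolarization so channel activation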
TRPC4 agonist = activators of mouse TRPC4 channel | Q9QUQ5 | HEK293 TRPC4beta/mu-opioid, Fluo4 calcium fluorescence; stronger effect = higher value | B-score at 10 µM | 310,000 tested, 0.49% active;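 active = B-score above 5 SD of library B-scores, and initial fluorescence ratio not above library mean plus 5 SD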;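 note: positive B-score marks a calcium rise read as TRPC4 activation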
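System: HEK293 cells stably co-expressing mouse TRPC4beta and mu-opioid receptor; Schedule: Fluo4 dye loading 45 min at room temperature, 110 s recording; Detection: Fluo4 fluorescence, kinetic; Evaluation: B-scored integrated calcium fluorescence ratio; Controls: buffer (low) and maximal DAMGO (high).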
TRPC4 spec 2 = mouse TRPC4 off-target activity of TRPC6 inhibitors, second screen. 920 tested, 42% active. shares compounds with TRPC6 inhibitor. inhibition, % at 10 µM. HEK293 TRPC4/MOR, membrane potential dye fluorescence; channel activated by saturating DAMGO dose;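 active = compounds whose fluorescence signal differed from control wells by over 3 SD, either direction, in both duplicate plates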
TRPC4 spec = mouse TRPC4 off-target activity of TRPC6 inhibitors. shares compounds with TRPC6 inhibitor. HEK293 TRPC4/mu-opioid, membrane potential fluorescence. activity change, negative = inhibition, % at 10 µM. 920 tested, 61% active. AID 2777;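 active = rise or fall in signal beyond 3 SD of buffer-only wells in both replicate plates, either sign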;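 note: integrated kinetic ratio of fluorescence range over baseline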
HEK293 MPD ctr 2-1 = second check of TRPC6 inhibitor effects in parental HEK293 cells; shares compounds with TRPC6 inhibitor; parental HEK293 membrane potential dye fluorescence; maximal acetylcholine challenge after compound addition; signal change vs control, % at 10 µM; 920 tested, 31% active; AID 2779;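 active = membrane potential signal moving either way by over 3 SD of the maximum-effect control, in both duplicate plates, meaning non-specific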
HEK293 MPD ctr-1 = checks TRPC6 inhibitor effects in parental HEK293 cells; shares compounds with TRPC6 inhibitor; parental HEK293 membrane potential dye fluorescence; membrane potential signal change, % at 10 µM; 920 tested, 60% active; AID 2780;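 active = membrane potential signal shifting up or down by more than 3 SD of buffer-only wells, on both duplicate plates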
HEK293 MPD ctr-2 = counter-screen for TRPC6 modulators: effect in parental HEK293 cells; shares compounds with TRPC6 inhibitor; membrane potential dye fluorescence; membrane potential signal change, % at 10 µM; 2,400 tested, 51% active; AID 488924;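 active = membrane potential signal moves up or down beyond 5 SD from buffer-only wells, on both duplicate plates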
HEK293 MPD ctr 2-2 = parental HEK293 nonspecific activity of TRPC6 modulators, second screen. shares compounds with TRPC6 inhibitor. membrane potential dye fluorescence; after compound, maximal acetylcholine stimulation. inhibition, % at 10 µM. 2,400 tested, 14% active. AID 488926;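 active = membrane potential signal drops by more than 5 SD from the mean control signal, in both duplicate plates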;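 note: plate controls were acetylcholine ECmax control wells for no effect and buffer only wells for full effect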
TRPC4 ctr mod = selectivity of TRPC6 modulators against mouse TRPC4. 2,400 tested, 69% active. percent change from control (negative = decrease, positive = increase), % at 10 µM. shares compounds with TRPC6 inhibitor. HEK293 TRPC4/mu-opioid, membrane potential fluorescence;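 active = membrane potential signal moved up or down beyond 5 SD of buffer control wells, in both duplicate plates, actives on both sides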;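 note: plate controls were assay buffer wells for no effect and DAMGO maximal-effect wells for full effect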
TRPC4/MOR inh 2 = mouse TRPC4 off-target activity of TRPC6 modulators, second screen; inhibition, % at 10 µM; 2,400 tested, 55% active; AID 488928; HEK293 TRPC4/mu-opioid, membrane potential dye fluorescence; stimulated with maximal-effect DAMGO; shares compounds with TRPC6 inhibitor;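 active = drop in membrane potential signal beyond 5 SD of the control wells in both duplicate plates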;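 note: TRPC4 counter screen for TRPC6 hits run under conditions tuned for TRPC6 not TRPC4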
TRPC6 block conf = mouse TRPC6 inhibitor confirmation | shares compounds with TRPC6 inhibitor | HEK293-TRPC6, membrane potential dye, ACh-evoked depolarization | inhibition, % at 10 µM | 3,300 tested, 43% active | AID 488960;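 active = fluorescence ratio falls more than 5 SD below the full-stimulation control mean, in both duplicate runs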;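 note: integrated fluorescence ratio of peak minus minimum over baseline after agonist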
TRPC6 act conf = confirmation of mouse TRPC6 activators; 2,800 tested, 11% active; shares compounds with TRPC6 inhibitor; HEK293-TRPC6 membrane potential dye fluorescence, FDSS; AID 488961; activation, % at 10 µM;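 active = ratio signal rise beyond 5 SD above unstimulated control wells' mean, seen in both duplicate runs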;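 note: plate controls were buffer EC0 wells for no effect and acetylcholine ECmax response for full effect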
Numbers without * were called inactive; i = inactive; nt = not tested or not shown.

SMILES | TRPC4 block | TRPC4 potent | TRPC6 inhibitor | TRPC6 act | TRPC4 agonist | HEK293 MPD ctr-2 | HEK293 MPD ctr 2-2 | TRPC4 ctr mod | TRPC4/MOR inh 2 | TRPC6 block conf | TRPC6 act conf | others
Clc1cccc(OCCCn2ccnc2)c1 | i | i | i | i | i | nt | nt | nt | nt | nt | nt
Cc1cc2cc(C)c(NCCNC(=O)c3ccccc3F)nc2cc1C | i | i | -5.9* | i | i | i | i | i | 46%* | i | i
CCCc1cc2c(cc1NC(=O)c1ccc(C)cc1)OCO2 | i | i | i | i | i | nt | nt | nt | nt | nt | nt
Cn1ccnc1C1CCCCN1Cc1nc(-c2ccc3c(c2)OCO3)no1 (stereo not given) | i | i | -5.3* | i | i | 184%* | 62%* | 44%* | 40%* | 48%* | nt
CCCn1c(SCC(=O)c2[nH]c(C)c(C(C)=O)c2C)n[nH]c1=O | i | i | i | i | i | nt | nt | nt | nt | nt | nt
O=Nc1[nH]c(=O)c(/C=C(\O)c2ccccc2)nc1NO | i | i | i | i | i | nt | nt | nt | nt | nt | nt
CCN(CC)C(=O)COCc1cc(-c2ccc3c(c2)OCO3)on1 | i | i | -7* | i | i | nt | nt | nt | nt | i | i | TRPC4 spec 2=i;TRPC4 spec=i;HEK293 MPD ctr 2-1=i;HEK293 MPD ctr-1=i
CCOC(=O)c1cnc2c(Cl)cccc2c1NCCN(C)C | i | i | -9.2* | i | i | nt | nt | nt | nt | 73%* | i | TRPC4 spec 2=68%*;TRPC4 spec=-26%*;HEK293 MPD ctr 2-1=18%*;HEK293 MPD ctr-1=-448%*
CNC(=S)N1N=C(c2ccc(C)cc2)CC1c1ccc(OC)cc1 (stereo not given) | i | i | i | i | i | nt | nt | nt | nt | nt | nt
COc1ccc(Nc2ccc(S(=O)(=O)N3CCCCC3)cc2[N+](=O)[O-])cc1 | i | 26* | -5.3* | i | i | i | i | i | i | i | i
C/C(=N/NC(=S)Nc1cccc(C)c1)c1cccc([N+](=O)[O-])c1 | i | i | -5.3* | i | i | i | i | i | 30%* | i | i
Cc1c(CCCN)c2ccccc2n1Cc1ccccc1 | i | i | -7.3* | i | i | nt | nt | nt | nt | i | i | TRPC4 spec 2=55%*;TRPC4 spec=i;HEK293 MPD ctr 2-1=i;HEK293 MPD ctr-1=-196%*
Cc1ccc(C(C(=O)NC(C)(C)C)N(Cc2ccco2)C(=O)CCC(=O)Nc2ccccn2)cc1 (stereo not given) | i | i | i | i | i | nt | nt | nt | nt | nt | nt
CC(=O)Nc1ccc2c(c1)ncn2-c1ccc(C)cc1 | i | i | -5.5* | i | i | i | i | i | i | i | i
N#CCc1cnc2ccccc2n1 | i | i | i | i | i | nt | nt | nt | nt | nt | nt
Cc1ccc(C2N(c3ccccc3)C(=S)N3CCCN23)cc1 (stereo not given) | i | i | -7.5* | i | i | nt | nt | nt | nt | 70%* | i | TRPC4 spec 2=i;TRPC4 spec=i;HEK293 MPD ctr 2-1=i;HEK293 MPD ctr-1=i
O=C(CCC1CCCN(C(=O)c2ccc3c(c2)OCO3)C1)N1CCN(c2ccccn2)CC1 (stereo not given) | i | i | i | i | i | nt | nt | nt | nt | nt | nt
O=[N+]([O-])c1cc(Cl)ccc1N1CCCCC1 | i | i | i | i | i | nt | nt | nt | nt | nt | nt
COc1cc2c(cc1OC)-c1cc3ccc4c(c3c[n+]1CC2)OCO4 | i | i | -7.4* | i | i | i | 91%* | -194%* | 37%* | 46%* | i
CCOC(=O)C1CCN(c2cc(C)nc3ccc(OC)cc23)CC1 | i | i | -8.9* | i | i | -236%* | 85%* | -36%* | 70%* | 86%* | i
CCOC(=O)c1c(CSc2ccsc2)n(C)c2cc(Br)c(O)c(CN(C)C)c12 | i | i | i | i | i | nt | nt | nt | nt | nt | nt
COc1ccc(C(=O)n2c(SC)nc3cc4c(cc32)OCCO4)cc1 | i | i | i | i | i | nt | nt | nt | nt | nt | nt
CCn1cc(Br)c(C(=O)NCc2ccco2)n1 | i | i | -5.8* | i | i | i | i | i | i | i | i
CCOC(=O)c1cnc2c(ccc3ccccc32)c1NCCN(C)C | i | i | -6.8* | i | i | nt | nt | nt | nt | i | i | TRPC4 spec 2=74%*;TRPC4 spec=-14%*;HEK293 MPD ctr 2-1=i;HEK293 MPD ctr-1=-232%*
COc1ccc(NC(=O)C2CCCN(S(C)(=O)=O)C2)cc1OC (stereo not given) | i | i | i | i | i | nt | nt | nt | nt | nt | nt
COc1ccccc1/C=C/CN1CCC(Oc2ccc(C(=O)N3CCCCC3)cc2)CC1 | i | i | -5.8* | i | i | 240%* | i | 22%* | 80%* | 51%* | nt
Cc1nn(C)c(C)c1NS(=O)(=O)c1cccc(Br)c1 | i | i | i | i | i | nt | nt | nt | nt | nt | nt
COc1cccc(-n2c(SCC(=O)NCC3CCCO3)nc3c(c2=O)SCC3)c1 (stereo not given) | i | i | i | i | i | nt | nt | nt | nt | nt | nt
CC(Nc1nc(-c2ccccc2)nc2ccccc12)c1ccccc1 (stereo not given) | i | i | -7.3* | i | i | nt | nt | nt | nt | i | i | TRPC4 spec 2=i;TRPC4 spec=-9.5%*;HEK293 MPD ctr 2-1=i;HEK293 MPD ctr-1=i

Assay outcomes as filed in PubChem BioAssay.
